In ChEMBL document CHEMBL1135717, “Minor groove DNA binders as antimicrobial agents. 1. Pyrrole tetraamides are potent antibacterials against vancomycin resistant Enterococci [corrected] and methicillin resistant Staphylococcus aureus” (J Med Chem, 2002):
Converted amounts (≈) assume the structure as drawn.

Assays:
Staphylococcus aureus = experiment: In vitro antimicrobial activity against Methicillin resistant Staphylococcus aureus; format: functional
How it was run: (§1)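 Broth microdilution MIC per NCCLS M7-A4. Compounds dissolved fresh in DMSO as 10 mM stock, then diluted in BHI medium for VRE (BM4147, UCD3) or Mueller-Hinton medium for MRSA. Seven 1:2 serial dilutions gave test concentrations of 45.5 to 0.7 μM. MIC read by visual inspection of wells after 2 days.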

Nucleic Acid [1] = experiment: DNA binding measured as Changes in the DNA melting temperature of an AT-rich dodecamer (CGATTATTAAGC) (GCTTAATAATCG) upon binding of an equimolar amount of compound; format: nucleic-acid assay
How it was run: (§2)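 Melting monitored by UV absorbance at 260 nm in 10 mM HEPES pH 7.2, 0.1 mM EDTA, 50 mM NaCl. 12-bp AT-rich oligo at 5 μM mixed with compound at equimolar ratio. Temperature ramped 15 to 95 °C at 0.2 °C/min. Tm by derivative method, checked by hyperchromicity. ΔTm is Tm with compound minus Tm without. At least duplicate.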

Enterococcus [2] = experiment: In vitro antimicrobial activity against Vancomycin resistant enterococcus strain UCD-3; format: functional; how it was run: as §1
Enterococcus [3] = experiment: In vitro antimicrobial activity against Vancomycin resistant enterococcus strain BM4147; format: functional; how it was run: as §1
[4] = Toxicity assessed in human T-cells using a colorimetric cell proliferation assay.; format: cell-based
How it was run: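 CCRF-CEM human leukemia T-cells in RPMI-1640 with 10% FBS and gentamicin 0.1 mg/mL, seeded at 4 × 10^4 cells/well. Compound added at start at 50, 25, 12.5 and 6.3 μM. WST-1 cleavage read by absorbance at 440 nm at 24, 48 and 72 h. Value reported as lowest % of no-compound control, typically 72 h at 50 μM. At least triplicate.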

Nucleic Acid [5] = experiment: Changes in the DNA melting temperature of an AT-rich dodecamer (CGATTATTAAGC) (GCTTAATAATCG) upon binding of an equimolar amount of compound; format: nucleic-acid assay; how it was run: as §2

| Structure (SMILES) | MIC (Staphylococcus aureus) | ΔTm (Nucleic Acid [1]) | MIC (Enterococcus [2]) | MIC (Enterococcus [3]) | NCC [4] | ΔTm (Nucleic Acid [5]) |
| --- | --- | --- | --- | --- | --- | --- |
| CC(C)CCn1cc(NC(=O)c2ccnc(C(=O)Nc3cc(C(=O)NCCC(=N)N)n(CCC(C)C)c3)c2)cc1C(=O)NCCC(=N)N | 2.8 µM (≈ 1.85 µg/mL) | 11 °C | 22.7 µM (≈ 15 µg/mL) | 22.7 µM (≈ 15 µg/mL) | 6% | – |
| N=C(N)CCNC(=O)c1cc(NC(=O)c2ccc(C(=O)Nc3cc(C(=O)NCCC(=N)N)n(CC4CC4)c3)c([N+](=O)[O-])c2)cn1CC1CC1 | 1.4 µM (≈ 0.943 µg/mL) | 28 °C | 2.8 µM (≈ 1.89 µg/mL) | 2.8 µM (≈ 1.89 µg/mL) | 87% | – |
| CC(C)CCn1cc(NC(=O)c2ccc(C(=O)Nc3cc(C(=O)NCCC(=N)N)n(CCC(C)C)c3)cc2)cc1C(=O)NCCC(=N)N | 1.4 µM (≈ 0.925 µg/mL) | – | 0.7 µM (≈ 0.463 µg/mL) | 0.7 µM (≈ 0.463 µg/mL) | 4% | 28 |
| Cn1cc(NC(=O)c2cc(NC(=O)c3cc(NC=O)cn3C)cn2C)cc1C(=O)NCCC(=N)N [STALLIMYCIN] | > 45.5 µM | – | > 45.5 µM | > 45.5 µM | 79% | 26 |
| CCCn1cc(NC(=O)c2ccc(C(=O)Nc3cc(C(=O)NCCC(=N)N)n(CCC)c3)cc2)cc1C(=O)NCCC(=N)N | 11.1 µM (≈ 6.71 µg/mL) | – | 5.6 µM (≈ 3.39 µg/mL) | 5.6 µM (≈ 3.39 µg/mL) | 61% | 29 |
| N=C(N)CCNC(=O)c1cc(NC(=O)c2ccc(C(=O)Nc3cc(C(=O)NCCC(=N)N)n(CC4CC4)c3)nc2)cn1CC1CC1 | 1.4 µM (≈ 0.882 µg/mL) | 27 °C | 2.8 µM (≈ 1.76 µg/mL) | 1.4 µM (≈ 0.882 µg/mL) | 82% | – |
| CC(C)CCn1cc(NC(=O)c2ccc(C(=O)Nc3cc(C(=O)NCCC(=N)N)n(CCC(C)C)c3)nc2)cc1C(=O)NCCC(=N)N | 1.4 µM (≈ 0.927 µg/mL) | 25 °C | 1.4 µM (≈ 0.927 µg/mL) | 0.7 µM (≈ 0.463 µg/mL) | 3% | – |
| CC(C)CCn1cc(NC(=O)C2CCC(C(=O)Nc3cc(C(=O)NCCC(=N)N)n(CCC(C)C)c3)CC2)cc1C(=O)NCCC(=N)N (stereo not given) | 11.4 µM (≈ 7.6 µg/mL) | 11 °C | > 45.5 µM | > 45.5 µM | 88% | – |
| C/N=C(\N)CCNC(=O)c1cc(NC(=O)c2ccc(C(=O)Nc3cc(C(=O)NCC/C(N)=N/C)n(CCC(C)C)c3)cc2)cn1CCC(C)C | 0.7 µM (≈ 0.482 µg/mL) | 28 °C | 1.4 µM (≈ 0.964 µg/mL) | 1.4 µM (≈ 0.964 µg/mL) | – | – |
| Cc1cc(C(=O)Nc2cc(C(=O)NCCC(=N)N)n(CCC(C)C)c2)ccc1C(=O)Nc1cc(C(=O)NCCC(=N)N)n(CCC(C)C)c1 | 0.7 µM (≈ 0.472 µg/mL) | 24 °C | 1.4 µM (≈ 0.945 µg/mL) | 1.4 µM (≈ 0.945 µg/mL) | 38% | – |
| CC(C)CCn1cc(NC(=O)c2ccc(C(=O)Nc3cc(C(=O)NCCC(=N)N)n(CCC(C)C)c3)c3ccccc23)cc1C(=O)NCCC(=N)N | 2.8 µM (≈ 1.99 µg/mL) | 20 °C | 5.7 µM (≈ 4.05 µg/mL) | 2.8 µM (≈ 1.99 µg/mL) | 15% | – |
| N=C(N)CCNC(=O)c1cc(NC(=O)c2cc(C(=O)Nc3cc(C(=O)NCCC(=N)N)n(CC4CC4)c3)[nH]n2)cn1CC1CC1 | 2.8 µM (≈ 1.73 µg/mL) | 26 °C | 5.7 µM (≈ 3.53 µg/mL) | 5.7 µM (≈ 3.53 µg/mL) | 88% | – |
| CC(C)CCn1cc(NC(=O)c2cnc(C(=O)Nc3cc(C(=O)NCCC(=N)N)n(CCC(C)C)c3)cn2)cc1C(=O)NCCC(=N)N | 2.8 µM (≈ 1.86 µg/mL) | 20 °C | 2.8 µM (≈ 1.86 µg/mL) | 2.8 µM (≈ 1.86 µg/mL) | 32% | – |
| Cc1cc(C(=O)Nc2cc(C(=O)NCCC(=N)N)n(CC3CC3)c2)ccc1C(=O)Nc1cc(C(=O)NCCC(=N)N)n(CC2CC2)c1 | 2.8 µM (≈ 1.8 µg/mL) | 26 °C | 2.8 µM (≈ 1.8 µg/mL) | 2.8 µM (≈ 1.8 µg/mL) | 87% | – |
| C/N=C(/CCNC(=O)c1cc(NC(=O)c2ccc(C(=O)Nc3cc(C(=O)NCC/C(=N/C)NC)n(CCC(C)C)c3)cc2)cn1CCC(C)C)NC | 1.4 µM (≈ 1 µg/mL) | 26 °C | 1.4 µM (≈ 1 µg/mL) | 1.4 µM (≈ 1 µg/mL) | – | – |
| CC(C)CCn1cc(NC(=O)CCCCC(=O)Nc2cc(C(=O)NCCC(=N)N)n(CCC(C)C)c2)cc1C(=O)NCCC(=N)N | > 45.5 µM | 10 °C | > 45.5 µM | > 45.5 µM | 87% | – |

| Structure (SMILES) | MIC (Staphylococcus aureus) | ΔTm (Nucleic Acid [1]) | MIC (Enterococcus [2]) | MIC (Enterococcus [3]) | NCC [4] | ΔTm (Nucleic Acid [5]) |
| --- | --- | --- | --- | --- | --- | --- |
| CCC/N=C(\N)CCNC(=O)c1cc(NC(=O)c2ccc(C(=O)Nc3cc(C(=O)NCC/C(N)=N/CCC)n(CCC(C)C)c3)cc2)cn1CCC(C)C | 1.4 µM (≈ 1.04 µg/mL) | 26 °C | 1.4 µM (≈ 1.04 µg/mL) | 1.4 µM (≈ 1.04 µg/mL) | 15% | – |
| CC/N=C(\N)CCNC(=O)c1cc(NC(=O)c2ccc(C(=O)Nc3cc(C(=O)NCC/C(N)=N/CC)n(CCC(C)C)c3)cc2)cn1CCC(C)C | 1.4 µM (≈ 1 µg/mL) | 27 °C | 1.4 µM (≈ 1 µg/mL) | 1.4 µM (≈ 1 µg/mL) | 74% | – |
| CC(C)CCn1cc(NC(=O)c2ccc3cc(C(=O)Nc4cc(C(=O)NCCC(=N)N)n(CCC(C)C)c4)ccc3c2)cc1C(=O)NCCC(=N)N | > 45.5 µM | 24 °C | > 45.5 µM | > 45.5 µM | 0% | – |
| CNC(=N)CCNC(=O)c1cc(NC(=O)c2ccc(C(=O)Nc3cc(C(=O)NCCC(=N)NC)n(CCC(C)C)c3)cc2)cn1CCC(C)C | – | – | – | – | 78% | – |
| CC(C)CCn1cc(NC(=O)c2ccc(C(=O)Nc3cc(C(=O)NCCC4=NCCCN4)n(CCC(C)C)c3)cc2)cc1C(=O)NCCC1=NCCCN1 | 0.7 µM (≈ 0.519 µg/mL) | 28 °C | 0.7 µM (≈ 0.519 µg/mL) | 0.7 µM (≈ 0.519 µg/mL) | 51% | – |
| N=C(N)CCNC(=O)c1cc(NC(=O)c2cnc(C(=O)Nc3cc(C(=O)NCCC(=N)N)n(CC4CC4)c3)cn2)cn1CC1CC1 | 2.8 µM (≈ 1.77 µg/mL) | 23 °C | 5.7 µM (≈ 3.6 µg/mL) | 2.8 µM (≈ 1.77 µg/mL) | 90% | – |
| CC(C)CCn1cc(NC(=O)c2ccc(C(=O)Nc3cc(C(=O)NCCC(=N)N)n(CCC(C)C)c3)c([N+](=O)[O-])c2)cc1C(=O)NCCC(=N)N | 1.4 µM (≈ 0.988 µg/mL) | 25 °C | 1.4 µM (≈ 0.988 µg/mL) | 1.4 µM (≈ 0.988 µg/mL) | 42% | – |
| N=C(N)CCNC(=O)c1cc(NC(=O)c2ccc(C(=O)Nc3cc(C(=O)NCCC(=N)N)n(CC4CC4)c3)s2)cn1CC1CC1 | 1.4 µM (≈ 0.889 µg/mL) | 27 °C | 2.8 µM (≈ 1.78 µg/mL) | 1.4 µM (≈ 0.889 µg/mL) | 65% | – |
| CN=C(CCNC(=O)c1cc(NC(=O)c2ccc(C(=O)Nc3cc(C(=O)NCCC(=NC)NC)n(CCC(C)C)c3)cc2)cn1CCC(C)C)NC | – | – | – | – | 50% | – |
| CC(C)CCn1cc(NC(=O)C2=CC=C(C(=O)Nc3cc(C(=O)NCCC(=N)N)n(CCC(C)C)c3)CC2)cc1C(=O)NCCC(=N)N | 0.7 µM (≈ 0.464 µg/mL) | 26 °C | 1.4 µM (≈ 0.928 µg/mL) | 1.4 µM (≈ 0.928 µg/mL) | 23% | – |
| Cc1cc(C(=O)Nc2cc(C(=O)NCCC(=N)N)n(CCC(C)C)c2)c(C)cc1C(=O)Nc1cc(C(=O)NCCC(=N)N)n(CCC(C)C)c1 | 11.4 µM (≈ 7.85 µg/mL) | 12 °C | > 45.5 µM | > 45.5 µM | 75% | – |
| CC(C)CCn1cc(NC(=O)c2ccc(C(=O)Nc3cc(C(=O)NCCN)n(CCC(C)C)c3)cc2)cc1C(=O)NCCN | 2.8 µM (≈ 1.7 µg/mL) | 20 °C | 11.4 µM (≈ 6.92 µg/mL) | 11.4 µM (≈ 6.92 µg/mL) | 24% | – |
| CC(C)CCn1cc(NC(=O)c2ccc(C(=O)Nc3cc(C(=O)NCCN=C(N)N)n(CCC(C)C)c3)cc2)cc1C(=O)NCCN=C(N)N | 0.7 µM (≈ 0.484 µg/mL) | 25 °C | 1.4 µM (≈ 0.967 µg/mL) | 1.4 µM (≈ 0.967 µg/mL) | 5% | – |
| N=C(N)CCNC(=O)c1cc(NC(=O)c2ccc(C(=O)Nc3cc(C(=O)NCCC(=N)N)n(CC4CC4)c3)cc2)cn1CC1CC1 | 1.4 µM (≈ 0.88 µg/mL) | 28 °C | 0.7 µM (≈ 0.44 µg/mL) | 2.8 µM (≈ 1.76 µg/mL) | 72% | – |
| Cn1cc(NC(=O)c2ccc(C(=O)Nc3cc(C(=O)NCCC(=N)N)n(C)c3)cc2)cc1C(=O)NCCC(=N)N | 22.7 µM (≈ 12.5 µg/mL) | – | > 45.5 µM | 22.2 µM (≈ 12.2 µg/mL) | 56% | 30 |
